Data as given in ChEMBL document CHEMBL2311405, “Synthesis and biological evaluation of indenoisoquinolines that inhibit both tyrosyl-DNA phosphodiesterase I (Tdp1) and topoisomerase I (Top1)” (J Med Chem, 2013).
The source made the active and inactive calls. The calls are words filed in the database; no cut-off is given here.

Legend:
HCT-116 = assay: Growth inhibition of human HCT116 cells; type: functional
OVCAR-3 = assay: Growth inhibition of human OVCAR3 cells; type: functional
UACC-62 = assay: Growth inhibition of human UACC62 cells; type: functional
SN12C = assay: Growth inhibition of human SN12C cells; type: functional
HOP-62 = assay: Growth inhibition of human HOP62 cells; type: functional
SF-539 = assay: Growth inhibition of human SF539 cells; type: functional
Method in brief: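 Human cancer cell line panel, compounds tested at concentrations up to 10 μM. GI50 per cell line is the mean of two determinations where a standard error is given, otherwise from one determination.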

DU-145 = assay: Growth inhibition of human DU145 cells; type: functional
[1] = biological target: T1, DNA topoisomerase 1 (Homo sapiens) (UniProt P11387); assay: Inhibition of recombinant Top1 (unknown origin) using 3'-[32P]-end-labeled 117 bp oligonucleotide as substrate after 20 mins by SDS-PAGE analysis
T1 sequence (whole entry): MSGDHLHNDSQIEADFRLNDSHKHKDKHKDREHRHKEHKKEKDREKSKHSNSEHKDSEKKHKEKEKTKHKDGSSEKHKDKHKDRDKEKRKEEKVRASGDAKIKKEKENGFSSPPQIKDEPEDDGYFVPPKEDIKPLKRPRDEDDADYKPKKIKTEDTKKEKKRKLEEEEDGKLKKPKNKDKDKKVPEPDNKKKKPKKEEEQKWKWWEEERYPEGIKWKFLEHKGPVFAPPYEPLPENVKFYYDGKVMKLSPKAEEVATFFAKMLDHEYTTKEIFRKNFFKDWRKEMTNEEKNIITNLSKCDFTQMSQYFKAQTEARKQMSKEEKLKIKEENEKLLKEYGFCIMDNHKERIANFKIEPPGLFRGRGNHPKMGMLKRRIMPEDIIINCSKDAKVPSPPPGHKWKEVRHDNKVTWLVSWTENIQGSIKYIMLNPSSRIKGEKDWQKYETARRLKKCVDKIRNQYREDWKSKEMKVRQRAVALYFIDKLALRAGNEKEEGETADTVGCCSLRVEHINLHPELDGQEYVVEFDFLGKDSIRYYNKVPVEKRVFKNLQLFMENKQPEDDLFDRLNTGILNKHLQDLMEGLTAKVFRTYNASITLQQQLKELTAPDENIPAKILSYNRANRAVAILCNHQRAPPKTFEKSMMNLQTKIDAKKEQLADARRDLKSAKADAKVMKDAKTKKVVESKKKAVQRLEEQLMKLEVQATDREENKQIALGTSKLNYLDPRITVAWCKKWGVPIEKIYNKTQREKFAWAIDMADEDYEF
Method in brief: (§1)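 3′-[32P]-end-labeled 117-bp DNA at 2 nM incubated with recombinant Top1 at 25 °C for 20 min across a range of compound concentrations. Stopped with SDS (0.5% final) plus formamide loading dye, then 20% denaturing PAGE. Dried gels were phosphorimaged.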

MDA-MB-435 = assay: Growth inhibition of human MDA-MB-435 cells; type: functional
[2] = biological target: Tyrosyl-DNA phosphodiesterase 1 (Homo sapiens, UniProt Q9NUW8); assay: Inhibition of recombinant Tdp1 (unknown origin) using 5'-[32P]-labeled single-stranded DNA oligonucleotide containing 3'-phosphotyrosine as substrate after 15 mins by PAGE analysis
Tyrosyl-DNA phosphodiesterase 1, sequence (Q9NUW8 whole entry): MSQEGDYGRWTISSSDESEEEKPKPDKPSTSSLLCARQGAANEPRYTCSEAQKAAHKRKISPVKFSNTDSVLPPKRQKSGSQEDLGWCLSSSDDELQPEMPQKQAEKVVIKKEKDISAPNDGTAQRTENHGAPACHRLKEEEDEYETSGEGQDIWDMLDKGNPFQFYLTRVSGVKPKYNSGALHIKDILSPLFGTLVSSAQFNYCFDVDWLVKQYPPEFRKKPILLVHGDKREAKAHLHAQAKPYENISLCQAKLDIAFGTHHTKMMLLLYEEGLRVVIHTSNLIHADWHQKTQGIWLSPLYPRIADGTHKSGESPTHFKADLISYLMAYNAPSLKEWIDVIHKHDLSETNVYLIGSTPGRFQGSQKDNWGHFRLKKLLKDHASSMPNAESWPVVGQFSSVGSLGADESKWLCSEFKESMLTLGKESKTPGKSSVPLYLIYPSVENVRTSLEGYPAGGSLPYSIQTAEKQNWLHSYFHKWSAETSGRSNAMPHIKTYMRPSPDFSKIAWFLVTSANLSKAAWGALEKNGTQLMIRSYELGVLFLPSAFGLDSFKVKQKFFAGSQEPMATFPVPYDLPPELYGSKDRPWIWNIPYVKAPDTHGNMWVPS

[3] = biological target: T1, DNA topoisomerase 1 (Homo sapiens); assay: Inhibition of recombinant Top1 (unknown origin) using 3'-[32P]-end-labeled 117 bp oligonucleotide as substrate assessed as suppression of DNA cleavage at 100 uM by SDS-PAGE analysis; method in brief: as §1
[4] = biological target: T1, DNA topoisomerase 1 (Homo sapiens); assay: Inhibition of recombinant Top1 (unknown origin) using 3'-[32P]-end-labeled 117 bp oligonucleotide as substrate after 20 mins by SDS-PAGE analysis relative to 1 uM MJ-3-65

SMILES	GI50 (HCT-116)	GI50 (OVCAR-3)	GI50 (UACC-62)	GI50 (SN12C)	GI50 (DU-145)	inhibition [1]	GI50 (MDA-MB-435)	IC50 [2]	other results
COC(=O)CCCC(=O)Nc1ccc2c3c(n(CCCN)c(=O)c2c1)-c1ccccc1C3=O	0.38 µM	1.47 µM	1.22 µM	1.02 µM	0.54 µM	inactive	2.05 µM	–	GI50 (HOP-62): 0.79 µM; GI50 (SF-539): 1.47 µM
NCCCn1c2c(c3ccc(NC(=O)C(=O)O)cc3c1=O)C(=O)c1ccccc1-2	–	–	–	–	–	inactive	–	> 111 µM	–
Cn1c2c(c3ccc(NCC(=O)O)cc3c1=O)C(=O)c1ccccc1-2	–	–	–	–	–	inactive	–	> 111 µM	–
COC(=O)CCC(=O)Nc1ccc2c3c(n(C)c(=O)c2c1)-c1ccccc1C3=O	–	–	–	–	–	–	–	> 111 µM	–
COC(=O)CCCCC(=O)Nc1ccc2c3c(n(CCCN)c(=O)c2c1)-c1ccccc1C3=O	0.51 µM	3.52 µM	2.43 µM	1.82 µM	0.77 µM	–	4.3 µM	–	GI50 (HOP-62): 2.32 µM; GI50 (SF-539): 5.65 µM
COC(=O)CC(=O)Nc1ccc2c3c(n(C)c(=O)c2c1)-c1ccccc1C3=O	–	–	–	–	–	inactive	–	> 111 µM	–
CCOC(=O)CNc1ccc2c3c(n(C)c(=O)c2c1)-c1ccccc1C3=O	–	–	–	–	–	inactive	–	> 111 µM	–
COc1ccc2c(c1)-c1c(c3ccc([N+](=O)[O-])cc3c(=O)n1CCCn1ccnc1)C2=O	< 0.01 µM	0.03 µM	< 0.01 µM	< 0.01 µM	< 0.01 µM	–	0.03 µM	–	GI50 (HOP-62): < 0.01 µM; GI50 (SF-539): < 0.01 µM; inhibition [3]: inactive; inhibition [4]: Active
COC(=O)C(=O)Nc1ccc2c3c(n(CCCN)c(=O)c2c1)-c1ccccc1C3=O	0.57 µM	4.01 µM	1.22 µM	2.53 µM	1.11 µM	inactive	3.36 µM	45 µM	GI50 (HOP-62): 0.65 µM; GI50 (SF-539): 6.9 µM
CC(=O)Nc1ccc2c3c(n(CCCN)c(=O)c2c1)-c1ccccc1C3=O	–	–	–	–	–	inactive	–	–	–
CCOC(=O)CNc1ccc2c3c(n(CCCN)c(=O)c2c1)-c1ccccc1C3=O	0.44 µM	3.12 µM	2.25 µM	1.75 µM	1.68 µM	–	3.05 µM	–	GI50 (HOP-62): 0.93 µM; GI50 (SF-539): 8.91 µM
N#Cc1ccc2c3c(n(CCCn4ccnc4)c(=O)c2c1)-c1ccccc1C3=O	–	–	–	–	–	–	–	> 111 µM	inhibition [4]: Active
COc1ccc2c(c1)C(=O)c1c-2n(CCCN(C)C)c(=O)c2cc(I)ccc12	–	–	–	–	–	–	–	–	inhibition [3]: Active; inhibition [4]: Active
Cn1c2c(c3ccc(NC(=O)CC(=O)O)cc3c1=O)C(=O)c1ccccc1-2	–	–	–	–	–	–	–	> 111 µM	–
O=C1c2ccccc2-c2c1c1ccc([N+](=O)[O-])cc1c(=O)n2CCCO	0.19 µM	0.87 µM	0.31 µM	0.47 µM	0.43 µM	–	1.97 µM	–	inhibition [4]: Active
COC(=O)CCC(=O)Nc1ccc2c3c(n(CCCNC(=O)OC(C)(C)C)c(=O)c2c1)-c1ccccc1C3=O	–	–	–	–	–	inactive	–	> 111 µM	–
CN(C)CCCn1c2c(c3ccc(C#N)cc3c1=O)C(=O)c1cc3c(cc1-2)OCO3	–	–	–	–	–	–	–	> 111 µM	inhibition [3]: Active
COC(=O)CCCC(=O)Nc1ccc2c3c(n(CCCNC(=O)OC(C)(C)C)c(=O)c2c1)-c1ccccc1C3=O	–	–	–	–	–	inactive	–	> 111 µM	–
NCCCn1c2c(c3ccccc3c1=O)C(=O)c1ccccc1-2	–	–	–	–	–	–	–	–	inhibition [4]: Active
CC(=O)Nc1ccc2c3c(n(CCCN)c(=O)c2c1)-c1ccccc1C3O (stereo not given)	–	–	–	–	–	inactive	–	–	–
NCCCn1c2c(c3ccc(NC(=O)CCC(=O)O)cc3c1=O)C(=O)c1ccccc1-2	–	–	–	–	–	inactive	–	> 111 µM	–
NCCCn1c2c(c3ccc(N)cc3c1=O)C(=O)c1ccccc1-2	0.18 µM	0.13 µM	0.3 µM	0.23 µM	0.12 µM	–	0.23 µM	–	GI50 (HOP-62): 0.27 µM; GI50 (SF-539): 0.34 µM
